An excerpt weighted towards active compounds, which were near 1.2% of everything screened.
IDE act: human IDE activators in live cells, primary screen, fluorescence polarization, HEK cells, FAbeta-B substrate; activation, % at 5.96 µM; FAbeta-B cleavage; 0% vehicle, 100% cell-free pure enzyme wells; Insulin-degrading enzyme (Homo sapiens), P14735; 340,000 tested, 0.073% active; AID 493087, 2011;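 active = activation above the mean of all tested compounds plus 3 SD, set per screening campaign, cut at about 17% in these data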
ASAP1 inh: inhibitors of human ASAP1 ArfGAP activity, primary screen, biochemical, fluorescence polarization; ASAP1-stimulated ARF1 GTP hydrolysis, GDP FP detection; 360,000 tested, 0.19% active; inhibition, % at 16.5 µM; in the data active = inhibition above about 25%;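 also: 0% = vehicle with enzyme and substrate and 100% = no enzyme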
ARFGAP1 inh: inhibitors of rat ARFGAP1 GAP activity, primary screen, biochemical, fluorescence polarization, GDP tracer | ADP-ribosylation factor GTPase-activating protein 1 (Rattus norvegicus), Q62848 | Arfgap1-stimulated ARF1 GTP hydrolysis, GDP FP detection | inhibition, % at 16.5 µM | 360,000 tested, 0.26% active | AID 651572, 2012;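 active = inhibition above a per-plate limit, mean inhibition of low control wells plus 3 SD, cut at about 25% in these data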;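 also: 0% = DMSO wells with enzyme and 100% = wells lacking Arfgap1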
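system = rat Arfgap1 catalytic domain, aa 1-136 | technique = FP, GDP Alexa 633 tracer displaced from anti-GDP antibody, 620/688 nm | compound = one concentration, 16.5 µM, DMSO 1.26% | medium = HEPES-based buffer, pH 7.5 | timing = compound-enzyme preincubation 20 min, reaction 120 min, detection 60 min, 25 °C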
PREPL inhibitor: PREPL enzyme inhibitors, primary screen, biochemical, fluorescence polarization; Prolyl endopeptidase-like (Homo sapiens), Q4J6C6; recombinant PREPL, fluorescence polarization activity-based probe; inhibition, % at 5.96 µM; 320,000 tested, 0.68% active;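 also: 0% = enzyme with DMSO and 100% = wells lacking enzyme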
Target sequence (Q4J6C6 whole entry, looked up): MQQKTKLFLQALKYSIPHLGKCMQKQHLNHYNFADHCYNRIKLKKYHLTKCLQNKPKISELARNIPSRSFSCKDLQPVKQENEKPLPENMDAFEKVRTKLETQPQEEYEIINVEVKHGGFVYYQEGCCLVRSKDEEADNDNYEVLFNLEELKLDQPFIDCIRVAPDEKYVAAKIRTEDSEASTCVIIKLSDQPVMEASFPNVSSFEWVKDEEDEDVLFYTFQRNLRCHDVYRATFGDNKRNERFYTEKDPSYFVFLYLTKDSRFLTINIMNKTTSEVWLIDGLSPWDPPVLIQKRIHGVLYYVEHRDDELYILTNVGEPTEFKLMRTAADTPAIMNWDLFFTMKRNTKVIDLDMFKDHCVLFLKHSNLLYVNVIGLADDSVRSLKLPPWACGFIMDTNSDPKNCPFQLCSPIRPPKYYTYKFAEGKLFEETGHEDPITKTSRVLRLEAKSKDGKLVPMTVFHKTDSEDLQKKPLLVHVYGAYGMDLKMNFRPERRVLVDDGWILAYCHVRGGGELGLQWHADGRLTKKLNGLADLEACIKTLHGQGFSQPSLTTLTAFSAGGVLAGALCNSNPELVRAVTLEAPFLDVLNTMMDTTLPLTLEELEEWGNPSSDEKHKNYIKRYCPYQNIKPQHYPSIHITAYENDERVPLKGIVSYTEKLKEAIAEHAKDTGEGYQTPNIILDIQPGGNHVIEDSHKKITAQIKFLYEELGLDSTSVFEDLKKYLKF
IDE cell inh: human IDE inhibitors in live cells, primary screen, fluorescence polarization, HEK cells, FAbetaB substrate | Insulin-degrading enzyme (Homo sapiens), P14735 | FAbetaB cleavage | inhibition, % at 5.59 µM | 320,000 tested, 0.41% active | AID 434962, 2010;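 active = percent inhibition above the average of all tested compounds plus 3 SD, set per screening campaign, cut at about 16% in these data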;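 also: IDE supplied by intact live HEK cells; FP after avidin binding of uncleaved biotin substrate so inhibition keeps polarization high; 0% = DMSO wells and 100% = 60 µM reference IDE inhibitor Ii1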
PREPL confirm: human PREPL enzyme inhibitors, confirmation, biochemical, fluorescence polarization; 2,000 tested, 67% active; inhibition, % at 5.96 µM; AID 2803, 2010; shares compounds with PREPL inhibitor; recombinant PREPL, fluorescence polarization activity probe;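 also: 0% = protein with DMSO and 100% = wells lacking protein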
Numbers without * were called inactive; . = not tested or not shown. Rule as the data show it, unless noted: active = inhibition above about 43%; inactive = the rest.

SMILES	IDE act	ASAP1 inh	ARFGAP1 inh	PREPL inhibitor	IDE cell inh	others
Cc1oc(-c2ccccc2Cl)nc1CN1C(=O)CN=C(c2ccccc2)c2ccccc21	7	8	4	27	4
O=c1c2ccccc2nc(/C=C/c2ccc(O)cc2)n1-c1ccccc1O	-32	5	5	7	34*
c1ccc(C2CC3CC4(CCCC4)N2O3)cc1 (stereo unspecified)	18*	-6	1	-6	-1
C=CC1C[N+]2(C)CCC1CC2C(O)c1ccnc2ccccc12 (stereo unspecified)	.	-8	-4	.	.
CN[C@H]1C[C@H]2O[C@@](C)([C@H]1OC)n1c3ccccc3c3c4c(c5c6ccccc6n2c5c31)C(=O)NC4	.	.	.	76*	6
C[n+]1c(-c2ccccc2)c2cc(N)ccc2c2ccc(N)cc21	8	1	0	142*	4	PREPL confirm=124*
CCCCSP1(=S)NCCCO1 (stereo unspecified)	1	-5	-9	-15	3
Cn1ncnc2c(=O)n(C)c(=O)nc1-2	3	.	.	44*	-3	PREPL confirm=54*
O=c1c2ccccc2nc(/C=C/c2ccccc2)n1-c1ccccc1O	4	-5	6	-16	-3
O=C(C1CCC(=O)N1C1CCCCC1)N1CCC2(CC1)OCCO2 (stereo unspecified)	-1	1	6	3	-4
CCCCn1c(C)c(C(=O)OCC)c2c(CN3CCCC3)c(O)ccc21	2	0	-1	55*	1	PREPL confirm=34
CCC(=NCc1ccc2c(c1)OCO2)c1c(O)n(C2CCCCC2)c(=O)[nH]c1=O	3	-7	0	45*	1
Nc1ccc2ccc3cccc[n+]3c2c1	46*	-3	0	38	-28
O=C(CCc1ccccc1)N1Cc2cc(N3CCOCC3)ccc2-n2nncc2C1	.	-4	-3	.	.
NNC(=O)CN1C(=O)CN=C(c2ccccc2)c2cc(Br)ccc21	-2	3	15	19	4
CN1CCc2c([nH]c3ccccc23)C1	3	9	3	11	2
COc1ccc2[nH]c(C)c(CCNCc3cc(OC)c4c(c3)OCO4)c2c1	6	-7	-8	74*	4	PREPL confirm=66*
C[C@H]1CN([C@@H](C)CO)C(=O)CCCn2cc(nn2)CO[C@@H]1CN(C)C(=O)Oc1cccc2ccccc12	.	5	13	.	.
Cc1ccc(OC(=O)N(C)C[C@@H]2OCc3ccccc3-c3c(n(C)c4ccccc34)C(=O)N([C@H](C)CO)C[C@H]2C)cc1	.	3	-1	.	.
CC1=NCCc2c1[nH]c1ccccc21	2	-7	-4	57*	6	PREPL confirm=27
CCOc1cccc(=NC2CCCCC2)c2c(C)n(C)c(C)c12	.	-5	4	48*	0	PREPL confirm=50*
COc1ccc2c3c([nH]c2c1)C(C)NCC3 (stereo unspecified)	2	-8	8	67*	4	PREPL confirm=4
O=C(c1ccccc1)C1NC1c1ccccc1 (stereo unspecified)	20*	-2	3	-3	3
Cc1ccc(Cn2cc(C=O)c3ccccc32)cc1	1	0	-4	-11	0
O=C(Nc1ccc(F)cc1)N1Cc2ccccc2-n2nncc2C1	.	-3	-2	.	.
CC(=O)c1cn(CCCOc2ccccc2)c2ccccc12	-2	8	8	-24	2
Cc1ccccc1N1C(=O)/C(=C/c2ccco2)C(=O)NC1=S	.	.	.	46*	1
O=C1CN=C(c2ccccc2)c2cc(Br)ccc2N1Cc1cc(=O)n2ccccc2n1	-5	-17	12	50*	6
Nc1c(Br)cc([N+](=O)[O-])cc1[N+](=O)[O-]	0	-8	0	8	2
